Structures are written as SMILES. Where only a bound is given, the exact number is not on record here.

The record followed here is ChEMBL document CHEMBL1177753, “Cytotoxic bisbenzylisoquinoline alkaloids from the roots of Cyclea racemosa” (J Nat Prod, 2010).

Holding throughout (assay type): functional, cell-based
One test has as its system A2780. The test is described as follows: Cytotoxicity against human A2780 cells after 3 days by MTT assay. Particulars: A2780, 72 h. In a few lines:
(§1)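 Human tumor cells grown in RPMI-1640 with 5% fetal bovine serum. Freshly trypsinized cells seeded at 5000 cells per well in 96-well plates. Compounds added from DMSO-diluted stock. After three days of culture, attached cells stained with MTT, bound dye solubilized, absorbance read at 540 nm. IC50 taken as the concentration giving 50% growth inhibition, averaged from triplicate determinations.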

Another test relates to Bel-7402. The test can be described thus: Cytotoxicity against human Bel7402 cells after 3 days by MTT assay. As to conditions: Bel-7402, 72 h. The essentials:
as §1

The subject of a further test is HCT-8. The test is described as follows: Cytotoxicity against human HCT8 cells after 3 days by MTT assay. As to conditions: HCT-8, 72 h. The essentials:
as §1

Regarding `CC(=O)O[C@H]1C(=O)[C@@]2(C)[C@H]([C@H](OC(=O)c3ccccc3)[C@]3(O)C[C@H](OC(=O)[C@H](O)[C@@H](NC(=O)c4ccccc4)c4ccccc4)C(C)=C1C3(C)C)[C@]1(OC(C)=O)CO[C@@H]1C[C@@H]2O` [PACLITAXEL], the IC50 came to 0.65 µM with A2780, 1.8 µM in the test on Bel-7402 and 0.67 µM with HCT-8.
The like results for `COc1cc2c3cc1Oc1cc(ccc1O)C[C@@H]1c4c(cc(OC)c5c4Oc4ccc(cc4CO5)C[C@H]3N(C)CC2)CCN1C` [RACEMOSIDINE A] were, in that order, 6.7 µM, 6.09 µM and 2.8 µM.
In the case of `COc1cc2c3cc1Oc1cc(ccc1O)C[C@H]1c4c(cc(OC)c(OC)c4Oc4ccc(cc4)C[C@H]3N(C)CC2)CCN1C` [RACEMOSIDINE B], the IC50 with A2780 is more than 10 µM; in the test with Bel-7402 it was 4.62 µM; in the test on HCT-8, 9.72 µM.
Take `COc1ccc2cc1Oc1cc3c(cc1OC)CCN(C)[C@@H]3Cc1ccc(cc1)Oc1c(OC)c(O)cc3c1[C@H](C2)N(C)CC3` [RACEMOSIDINE C]: the IC50 with A2780 is more than 10 µM; in the test on Bel-7402 it was 7.53 µM; in the test with HCT-8, 6.04 µM.
As for `COc1cc2c3cc1Oc1c(O)c(OC)cc4ccnc(c14)Cc1ccc(cc1)Oc1cc(ccc1O)C[C@H]3N(C)CC2` [RACEMOSININE B], the IC50 in the test on A2780, with Bel-7402 and in the test on HCT-8 was more than 10 µM in each case.
With `COc1cc2c3cc1Oc1c(O)c(OC)cc4ccnc(c14)Cc1ccc(cc1)Oc1cc(ccc1O)C[C@H]3[N+](C)([O-])CC2` (stereo partly drawn) [RACEMOSININE C], the IC50 with A2780, with Bel-7402 and with HCT-8 was more than 10 µM each time.
